pIC50: −log10 of the molar value. Converted amounts (≈) assume the structure as drawn. The source made the active and inactive calls. The rule behind the calls is not given here.
Columns and labels:
Staphylococcus aureus = assay: Antibacterial activity against Staphylococcus aureus ATCC 29213 after overnight incubation by microbroth dilution assay; format: functional
How it was run: (§1)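 CLSI M7A7 microbroth dilution in Mueller-Hinton broth; S. pneumoniae broth given 5% lysed horse blood. DMSO stocks of 10 mg/mL; twofold dilutions to final 200–0.0125 µg/mL. Mid-log inoculum (OD600 0.5) diluted to final OD600 0.0005 (~10^5 CFU/mL). Overnight at 37°C; MIC is the lowest concentration inhibiting 90% of visible growth.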

Streptococcus pneumoniae = assay: Antibacterial activity against Streptococcus pneumoniae R6 after overnight incubation by microbroth dilution assay; format: functional; how it was run: as §1
Bacillus subtilis = assay: Antibacterial activity against Bacillus subtilis ATCC 23857 after overnight incubation by microbroth dilution assay; format: functional; how it was run: as §1
Enterococcus faecalis = assay: Antibacterial activity against Enterococcus faecalis ATCC 33186 after overnight incubation by microbroth dilution assay; format: functional
How it was run: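 CLSI microbroth dilution in Mueller-Hinton broth; compounds dissolved in DMSO, twofold serial dilutions giving final 200–0.0125 µg/mL. Inoculum from single colony grown at 37°C to mid-log (OD600 0.5), diluted to final OD600 0.0005 (~10^5 CFU/mL). Incubated overnight at 37°C; MIC = lowest concentration inhibiting 90% of visible growth.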

Bacillus anthracis [1] = assay: Inhibition of DNA synthesis in Bacillus anthracis sterne assessed as Inhibition of [3H]thymidine incorporation into DNA incubated for 15 mins prior to [3H]thymidine addition measured after 30 mins by scintillation counting; format: functional, organism-based
Bacillus anthracis [2] = assay: Inhibition of RNA synthesis in Bacillus anthracis sterne assessed as Inhibition of [3H]uracil incorporation into RNA incubated for 15 mins prior to [3H]uracil addition measured after 30 mins by scintillation counting; format: functional, organism-based
Bacillus anthracis [3] = assay: Inhibition of protein synthesis in Bacillus anthracis sterne assessed as Inhibition of [3H]amino acid incorporation into protein incubated for 15 mins prior to [3H]amino acid addition measured after 30 mins by scintillation counting; format: functional, organism-based
[4] = Inhibition of Staphylococcus aureus PlsY expressed in Escherichia coli FB23281 using [U-14C]glycerol-PO4 as substrate after 20 mins by scintillation counting
How it was run: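 Membranes from E. coli FB23281 (ΔplsY) expressing S. aureus PlsY (SA1187), 4 µg per reaction. pH 7.4 buffer of 100 mM Tris–HCl, 150 mM NaCl, 1 mg/mL BSA and 5 mM Na3VO4, with 100 µM [U-14C]glycerol-PO4. Started with 16:0-PO4 (final 100 µM), 20 min at 37°C. Spotted on filter discs, washed in graded ice-cold TCA, scintillation counted.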

Bacillus anthracis [5] = assay: Antibacterial activity against Bacillus anthracis after overnight incubation by microbroth dilution assay; format: functional

Compound | MIC90 (Staphylococcus aureus) | MIC90 (Streptococcus pneumoniae) | MIC90 (Bacillus subtilis) | MIC90 (Enterococcus faecalis) | inhibition (Bacillus anthracis [1]) | inhibition (Bacillus anthracis [2]) | inhibition (Bacillus anthracis [3]) | pIC50 [4] | MIC90 (Bacillus anthracis [5])
CCCCCCCCCCCCCCCC(=O)NS(=O)(=O)Oc1ccc(OC)cc1 | 12.5 mg/L (≈ 28.3 µM) | 12.5 mg/L (≈ 28.3 µM) | 3.12 mg/L (≈ 7.06 µM) | 3.12 mg/L (≈ 7.06 µM) | Active | Active | Active | 5.10 | 3.13 mg/L (≈ 7.09 µM)
O=C(CCCCCCc1ccccc1)NS(=O)(=O)Oc1ccccc1 | 50 mg/L (≈ 138 µM) | 50 mg/L (≈ 138 µM) | > 200 mg/L | 100 mg/L (≈ 277 µM) | Active | Active | Active | 4.12 | 12.5 mg/L (≈ 34.6 µM)
CCCCCCCCCCCCCCCC(=O)NS(=O)(=O)Oc1ccc(CCNC(=O)OC(C)(C)C)cc1 | > 200 mg/L | 3.13 mg/L (≈ 5.64 µM) | > 200 mg/L | > 200 mg/L | Active | Active | Active | 4.66 | 1.56 mg/L (≈ 2.81 µM)
O=C(CCCCCc1ccccc1)NS(=O)(=O)Oc1ccccc1 | 100 mg/L (≈ 288 µM) | 50 mg/L (≈ 144 µM) | > 200 mg/L | 50 mg/L (≈ 144 µM) | Active | Active | Active | 4.00 | 100 mg/L (≈ 288 µM)
CCCCCCCCCCCCCCCC(=O)NS(=O)(=O)Oc1cccc(Cl)c1 | > 200 mg/L | > 200 mg/L | 100 mg/L (≈ 224 µM) | 100 mg/L (≈ 224 µM) | Active | Active | Active | 4.85 | 3.13 mg/L (≈ 7.02 µM)
C=CCCCCCCCCC(=O)NS(=O)(=O)Oc1ccc(OC)cc1 | 12.5 mg/L (≈ 33.8 µM) | 200 mg/L (≈ 541 µM) | 6.25 mg/L (≈ 16.9 µM) | 1.6 mg/L (≈ 4.33 µM) | Active | Active | Active | 4.57 | 12.5 mg/L (≈ 33.8 µM)
CCCCCCCCCCCCCCCC(=O)NS(=O)(=O)Oc1ccc(C)cc1 | > 200 mg/L | > 200 mg/L | 200 mg/L (≈ 470 µM) | 200 mg/L (≈ 470 µM) | Active | Active | Active | 4.92 | 6.25 mg/L (≈ 14.7 µM)
CCCCCCCCCCCCCCCC(=O)NS(=O)(=O)Oc1ccc2c(c1)OCO2 | 100 mg/L (≈ 219 µM) | 3.13 mg/L (≈ 6.87 µM) | > 200 mg/L | > 200 mg/L | Active | Active | Active | 4.92 | > 100 mg/L
CCCCCCCCCCCCCCCC(=O)NS(=O)(=O)Oc1ccc(CCN)cc1 | > 200 mg/L | > 200 mg/L | > 200 mg/L | > 200 mg/L | Active | Active | Active | < 4.00 | > 100 mg/L
CCCCCCCCCCCCCCCC(=O)NS(=O)(=O)OC1CCOCC1 | > 200 mg/L | > 200 mg/L | > 200 mg/L | > 200 mg/L | Active | Active | Active | 4.52 | 3.13 mg/L (≈ 7.46 µM)
CCCCCCCCCCCCCCCC(=O)NS(=O)(=O)OC1CCCC1 [CYCLOPENTYL PALMITOYLSULFAMATE] | > 200 mg/L | > 200 mg/L | > 200 mg/L | > 200 mg/L | Active | Active | Active | < 4.00 | > 100 mg/L
CCCCCCCCCCCCCCCC(=O)NS(=O)(=O)Oc1ccccc1 [PHENYL PALMITOYLSULFAMATE] | > 200 mg/L | > 200 mg/L | 50 mg/L (≈ 121 µM) | 50 mg/L (≈ 121 µM) | Active | Active | Active | 5.10 | 3.13 mg/L (≈ 7.6 µM)
CCCCCCCCCCCCCCCC(=O)NS(=O)(=O)OC [METHYL PALMITOYLSULFAMATE] | > 200 mg/L | > 200 mg/L | > 200 mg/L | > 200 mg/L | Active | Active | Active | 4.10 | > 100 mg/L
CCCCCCCCCCCCCCCC(=O)NS(=O)(=O)Oc1ccc(-c2ccc([N+](=O)[O-])cc2)cc1 | 100 mg/L (≈ 188 µM) | 0.78 mg/L (≈ 1.46 µM) | > 200 mg/L | > 200 mg/L | Active | Active | Active | 4.96 | 1.56 mg/L (≈ 2.93 µM)
O=C(/C=C/c1ccc(-c2ccccc2)cc1)NS(=O)(=O)Oc1ccccc1 | 25 mg/L (≈ 65.9 µM) | 100 mg/L (≈ 264 µM) | > 200 mg/L | 50 mg/L (≈ 132 µM) | Active | Active | Active | < 4.00 | 100 mg/L (≈ 264 µM)
CCCCCCCCCCCCCCCC(=O)NS(=O)(=O)Oc1ccc2ncccc2c1 | > 200 mg/L | 1.56 mg/L (≈ 3.37 µM) | 200 mg/L (≈ 432 µM) | 200 mg/L (≈ 432 µM) | Active | Active | Active | 5.05 | 3.13 mg/L (≈ 6.77 µM)
CCCCCCCCCCCCCCCC(=O)NS(=O)(=O)OC1CCN(C(=O)OC(C)(C)C)CC1 | > 200 mg/L | > 200 mg/L | > 200 mg/L | > 200 mg/L | Active | Active | Active | 4.82 | 3.13 mg/L (≈ 6.03 µM)
CCCCCCCCCCCCCC(=O)NS(=O)(=O)Oc1ccc(OC)cc1 | > 200 mg/L | > 200 mg/L | > 200 mg/L | 6.25 mg/L (≈ 15.1 µM) | Active | Active | Active | 5.22 | 0.78 mg/L (≈ 1.89 µM)
CCCCCCCCCCCCCCCC(=O)NS(=O)(=O)Oc1ccc(CC(=O)OC)cc1 | 25 mg/L (≈ 51.7 µM) | 0.78 mg/L (≈ 1.61 µM) | > 200 mg/L | > 200 mg/L | Active | Active | Active | 4.96 | 3.13 mg/L (≈ 6.47 µM)
CCCCCCCCCCCCCCCC(=O)NS(=O)(=O)OC1CCOC1 (stereo not drawn) | 25 mg/L (≈ 61.6 µM) | > 200 mg/L | > 200 mg/L | > 200 mg/L | Active | Active | Active | 4.35 | 1.56 mg/L (≈ 3.85 µM)
CCCCCCCCCCCCCCCC(=O)NS(=O)(=O)OC1CCNCC1 | > 200 mg/L | > 200 mg/L | > 200 mg/L | > 200 mg/L | Active | Active | Active | < 4.00 | > 100 mg/L
CCCCCCCCCCCCCCCC(=O)NS(=O)(=O)Oc1ccc(C(=O)OCC)cc1 | 6.25 mg/L (≈ 12.9 µM) | 1.56 mg/L (≈ 3.23 µM) | > 200 mg/L | > 200 mg/L | Active | Active | Active | 5.00 | 3.13 mg/L (≈ 6.47 µM)
O=C(CCCCCCCCCCc1ccccc1)NS(=O)(=O)Oc1ccccc1 | 6.25 mg/L (≈ 15 µM) | 200 mg/L (≈ 479 µM) | 100 mg/L (≈ 239 µM) | 12.5 mg/L (≈ 29.9 µM) | Active | Active | Active | 5.10 | 3.13 mg/L (≈ 7.5 µM)
CCCCCCCCCCCCCCCC(=O)NS(=O)(=O)Oc1ccc(Cl)c(Cl)c1 | > 200 mg/L | > 200 mg/L | 100 mg/L (≈ 208 µM) | 100 mg/L (≈ 208 µM) | Active | Active | Active | 5.05 | 12.5 mg/L (≈ 26 µM)
CCCCCCCCCCCCCCCC(=O)NS(=O)(=O)Oc1ccc(Cl)cc1 | > 200 mg/L | 100 mg/L (≈ 224 µM) | > 200 mg/L | > 200 mg/L | Active | Active | Active | 5.22 | 6.25 mg/L (≈ 14 µM)
CCCCCCCCCCCCCCCC(=O)NS(=O)(=O)OC1CCCCC1 [CYCLOHEXYL PALMITOYLSULFAMATE] | > 200 mg/L | 100 mg/L (≈ 239 µM) | > 200 mg/L | > 200 mg/L | Active | Active | Active | 5.30 | 6.25 mg/L (≈ 15 µM)
CCCCCCCCCCCCCCCC(=O)NS(=O)(=O)Oc1ccc2c(OS(N)(=O)=O)coc2c1 | 25 mg/L (≈ 45.7 µM) | 3.13 mg/L (≈ 5.73 µM) | 100 mg/L (≈ 183 µM) | 100 mg/L (≈ 183 µM) | Active | Active | Active | 4.39 | 3.13 mg/L (≈ 5.73 µM)
